How the values were obtained:
Mus musculus [1] = experiment: Neurotoxicity in Swiss Webster mouse assessed as induction of motor impairment at 5 mg/kg administered via oral gavage measured after 10 to 60 mins by rotarod method; type: toxicity, organism-based; settings: in vivo
Method in brief: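 Female Swiss Webster mice were given diazepam 5 mg/kg by oral gavage as the positive control. Rotarod performance was tested 10, 30 and 60 min after dosing.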

[2] = Metabolic stability in human liver microsomes assessed as parent compound remaining at 10 uM after 60 mins by LC-MS analysis; type: ADME, microsome; settings: read-out: Stability
Method in brief: (§1)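 The 60 min samples of the microsomal incubation (10 μM compound, human or mouse liver microsomes at 0.5 mg/mL, NADPH regenerating system, 37 °C) were analysed by LC-MS. Detection used SIM mode with dual ESI/APCI ionization, calibrated to the retention times and masses of the parent and its O-demethylated metabolites. Peak intensities were measured.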

[3] = Metabolic stability in mouse liver microsomes assessed as parent compound remaining at 10 uM after 60 mins by LC-MS analysis; type: ADME, microsome; settings: read-out: Stability; method in brief: as §1
[4] = Drug metabolism in human liver microsomes assessed as CYP450 mediated-O-demethylated 7-hydroxy-2-[6-(trideuteriomethoxy)-3-pyridyl]-5H-pyrazolo[4,3-c]quinolin-3-one metabolite formation after 60 mins by LC-MS analysis; type: ADME; settings: 1 h
Method in brief: (§2)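 The 60-min samples from the human or mouse liver microsome incubations (10 µM compound, 0.5 mg/mL protein, NADPH regenerating system, 37 °C, pH 7.4) were run on LC-MS in SIM mode with dual ESI/APCI ionization. The method was calibrated to each component's retention time and mass, and the peak intensities of the parent and O-demethylated metabolites were measured.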

[5] = Drug metabolism in human liver microsomes assessed as CYP450 mediated-O-demethylated 2-(6-hydroxypyridin-3-yl)-7-methoxy-2H-pyrazolo[4,3-c]quinolin-3(5H)-one metabolite formation after 60 mins by LC-MS analysis; type: ADME; settings: 1 h; method in brief: as §2
[6] = Drug metabolism in human liver microsomes assessed as CYP450 mediated-O-demethylated 7-hydroxy-2-(6-hydroxypyridin-3-yl)-2H-pyrazolo[4,3-c]quinolin-3(5H)-one metabolite formation after 60 mins by LC-MS analysis; type: ADME; settings: 1 h; method in brief: as §2
[7] = Drug metabolism in mouse liver microsomes assessed as CYP450 mediated-O-demethylated 7-hydroxy-2-[6-(trideuteriomethoxy)-3-pyridyl]-5H-pyrazolo[4,3-c]quinolin-3-one metabolite formation after 60 mins by LC-MS analysis; type: ADME; settings: 1 h; method in brief: as §2
[8] = Drug metabolism in mouse liver microsomes assessed as CYP450 mediated-O-demethylated 2-(6-hydroxypyridin-3-yl)-7-methoxy-2H-pyrazolo[4,3-c]quinolin-3(5H)-one metabolite formation after 60 mins by LC-MS analysis; type: ADME; settings: 1 h; method in brief: as §2
[9] = Drug metabolism in mouse liver microsomes assessed as CYP450 mediated-O-demethylated 7-hydroxy-2-(6-hydroxypyridin-3-yl)-2H-pyrazolo[4,3-c]quinolin-3(5H)-one metabolite formation after 60 mins by LC-MS analysis; type: ADME; settings: 1 h; method in brief: as §2
Mus musculus [10] = experiment: Neurotoxicity in Swiss Webster mouse assessed as induction of motor impairment at 40 mg/kg administered via oral gavage measured after 10 to 60 mins by rotarod method; type: toxicity, organism-based; settings: in vivo
Method in brief: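 Female mice were given a single oral gavage dose of 40 mg/kg, either in 50% PBS/40% propylene glycol/10% DMSO or, for poorly soluble compounds, in 2% polyethylene glycol plus 2.5% hydroxymethyl cellulose. Rotarod performance was tested 10, 30 and 60 min after dosing, with diazepam 5 mg/kg as positive control.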

[11] = target: Voltage-gated inwardly rectifying potassium channel KCNH2 (Homo sapiens, UniProt Q12809); experiment: Displacement of [3H]-dofetilide from human ERG expressed in HEK cell membranes at >10 uM after 60 to 90 mins by scintillation counting
[12] = Drug metabolism in human liver microsomes assessed as CYP450 mediated-O-demethylated 2-(6-hydroxy-3-pyridyl)-7-(trideuteriomethoxy)-5H-pyrazolo[4,3-c]quinolin-3-one metabolite formation after 60 mins by LC-MS analysis; type: ADME; settings: 1 h; method in brief: as §2
[13] = Drug metabolism in human liver microsomes assessed as CYP450 mediated-O-demethylated 7-hydroxy-2-(6-methoxypyridin-3-yl)-2H-pyrazolo[4,3-c]quinolin-3(5H)-one metabolite formation after 60 mins by LC-MS analysis; type: ADME; settings: 1 h; method in brief: as §2
[14] = Drug metabolism in mouse liver microsomes assessed as CYP450 mediated-O-demethylated 2-(6-hydroxy-3-pyridyl)-7-(trideuteriomethoxy)-5H-pyrazolo[4,3-c]quinolin-3-one metabolite formation after 60 mins by LC-MS analysis; type: ADME; settings: 1 h; method in brief: as §2
[15] = Drug metabolism in mouse liver microsomes assessed as CYP450 mediated-O-demethylated 7-hydroxy-2-(6-methoxypyridin-3-yl)-2H-pyrazolo[4,3-c]quinolin-3(5H)-one metabolite formation after 60 mins by LC-MS analysis; type: ADME; settings: 1 h; method in brief: as §2
HEK-293T = experiment: Cytotoxicity against HEK293T cells assessed as reduction in cell viability up to 400 uM after 48 hrs by CellTiter-Glo assay; type: cell-based; settings: human
Method in brief: (§3)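 HEK293T and HepG2 cells grown in high-glucose DMEM with non-essential amino acids, 10 mM HEPES, penicillin/streptomycin and 10% heat-inactivated FBS. Cells were harvested with trypsin and plated; compound was pin-transferred 3 h later. Incubation was 48 h, then CellTiter-Glo luminescence was read. Controls were DMSO (negative) and a cytotoxic aminoketone (positive). Quadruplicates, three independent runs, normalized to controls, nonlinear regression.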

HepG2 = experiment: Cytotoxicity against human HepG2 cells assessed as reduction in cell viability up to 400 uM after 48 hrs by CellTiter-Glo assay; type: cell-based; settings: hepg2, 48 h; method in brief: as §3
[16] = Cmax in Wistar rat plasma at 10 mg/kg, ip administered as single dose measured at 5 to 720 mins post dose by HPLC-MS/MS analysis; type: ADME, organism-based; design: dose 10 mg/kg, route intraperitoneal
Method in brief: (§4)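 Male Wistar rats (250-350 g) given a single 10 mg/kg i.p. dose of a 5 mg/ml suspension in 85% distilled water, 14% propylene glycol, 1% Tween 80. Three rats per time point (5, 20, 60, 180, 720 min). Blood and brain were collected after sacrifice. Drug was recovered by solid phase extraction and quantified by HPLC-MS/MS.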

[17] = Tmax in Wistar rat plasma at 10 mg/kg, ip administered as single dose by HPLC-MS/MS analysis; type: ADME, organism-based
Method in brief: (§5)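 Male Wistar rats (250–350 g) received a single i.p. dose of 10 mg/kg as a 5 mg/ml suspension in 85% water, 14% propylene glycol and 1% Tween 80. Three rats per time point were sacrificed at 5, 20, 60, 180 and 720 min for plasma and brain. Samples were cleaned up by solid-phase extraction and quantified by HPLC-MS/MS.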

[18] = AUC (0 to 12 hrs) in Wistar rat plasma at 10 mg/kg, ip administered as single dose by HPLC-MS/MS analysis; type: ADME, organism-based; design: time < 12 hr, dose 10 mg/kg, route intraperitoneal
[19] = Terminal elimination half-life in Wistar rat plasma at 10 mg/kg, ip administered as single dose by HPLC-MS/MS analysis; type: ADME, organism-based; settings: read-out: beta t1/2 (converted); method in brief: as §5
[20] = Cmax in Wistar rat brain at 10 mg/kg, ip administered as single dose measured at 5 to 720 mins post dose by HPLC-MS/MS analysis; type: ADME, organism-based; design: dose 10 mg/kg, route intraperitoneal; method in brief: as §4
[21] = Tmax in Wistar rat brain at 10 mg/kg, ip administered as single dose by HPLC-MS/MS analysis; type: ADME, organism-based; method in brief: as §5
Brain = experiment: AUC (0 to 12 hrs) in Wistar rat brain at 10 mg/kg, ip administered as single dose by HPLC-MS/MS analysis; type: ADME, organism-based; design: dose 10 mg/kg, time < 12 hr, route intraperitoneal; settings: in vivo
[22] = Terminal elimination half-life in Wistar rat brain at 10 mg/kg, ip administered as single dose by HPLC-MS/MS analysis; type: ADME, organism-based; settings: read-out: beta t1/2 (converted); method in brief: as §5
Liver = experiment: Half life in mouse liver microsomes at 10 uM by LC-MS/MS analysis; type: ADME, microsome
Method in brief: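 Compound at 10 μM final was preincubated 5 min at 37 °C with NADPH regenerating system in phosphate buffer, pH 7.4. Human or mouse liver microsomes (0.5 mg/mL protein) were added to start the reaction. Samples were taken at 0 (no microsomes) and 10–60 min and measured by LC-MS/MS against an internal standard. Half-life = 0.693/k, with k the slope of ln peak-area ratio versus time. Three experiments, each in duplicate.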

[23] = Ratio of brain AUC (0 to t) to plasma AUC (0 to t), Kp of the compound in Wistar rat at 10 mg/kg, ip administered as single dose by HPLC-MS/MS analysis; type: ADME, organism-based
Rattus norvegicus [24] = experiment: Toxicity in Wistar rat assessed as grip strength by measuring peak force of pull necessary to overcome strength of animal's grip at 10 mg/kg, ip (reference value: 2.79 +/- 0.16 kg/kg); type: organism-based; settings: in vivo
Rattus norvegicus [25] = experiment: Toxicity in Wistar rat assessed as total distance traveled at 10 mg/kg, ip administered for 45 mins measured for 5 min by elevated plus maze method (reference value: 6.71 +/- 0.56 meter); type: organism-based; settings: in vivo
Rattus norvegicus [26] = experiment: Toxicity in Wistar rat assessed as closed arm entries at 10 mg/kg, ip administered for 45 mins measured for 5 min by elevated plus maze apparatus method (reference value: 3.63 +/- 0.42); type: organism-based; settings: in vivo
Rattus norvegicus [27] = experiment: Toxicity in Wistar rat assessed as open arm entries at 10 mg/kg, ip administered for 45 mins measured for 5 min by elevated plus maze apparatus method (reference value: 23.07 +/- 5.47%); type: organism-based; settings: in vivo
Rattus norvegicus [28] = experiment: Toxicity in Wistar rat assessed as peripheral ring distance at 10 mg/kg, ip administered for 45 mins by cued water-maze method (reference value: 67.44 +/- 4.60%); type: organism-based; settings: in vivo, 0.75 h
Rattus norvegicus [29] = experiment: Toxicity in Wistar rat assessed as total distance traveled at 10 mg/kg, ip administered for 45 mins by cued water-maze method (reference value: 8.04 +/- 1.16 meter); type: organism-based; settings: in vivo, 0.75 h
Rattus norvegicus [30] = experiment: Toxicity in Wistar rat assessed as average swim speed at 10 mg/kg, ip administered for 45 mins by cued water-maze apparatus method (reference value: 0.21 +/- 0.01 meter/s); type: organism-based; settings: in vivo, 0.75 h
Rattus norvegicus [31] = experiment: Hyperlocomotor activity in Wistar rat assessed as total distance travelled at 10 mg/kg, ip after 60 mins; type: ADME, organism-based; settings: in vivo, 1 h
Mus musculus [32] = experiment: Neurotoxicity in Swiss Webster mouse assessed as induction of motor impairment at 60 mg/kg administered via oral gavage measured after 10 to 60 mins by rotarod method; type: toxicity, organism-based; settings: in vivo

Chain of Voltage-gated inwardly rectifying potassium channel KCNH2 (Q12809 whole entry): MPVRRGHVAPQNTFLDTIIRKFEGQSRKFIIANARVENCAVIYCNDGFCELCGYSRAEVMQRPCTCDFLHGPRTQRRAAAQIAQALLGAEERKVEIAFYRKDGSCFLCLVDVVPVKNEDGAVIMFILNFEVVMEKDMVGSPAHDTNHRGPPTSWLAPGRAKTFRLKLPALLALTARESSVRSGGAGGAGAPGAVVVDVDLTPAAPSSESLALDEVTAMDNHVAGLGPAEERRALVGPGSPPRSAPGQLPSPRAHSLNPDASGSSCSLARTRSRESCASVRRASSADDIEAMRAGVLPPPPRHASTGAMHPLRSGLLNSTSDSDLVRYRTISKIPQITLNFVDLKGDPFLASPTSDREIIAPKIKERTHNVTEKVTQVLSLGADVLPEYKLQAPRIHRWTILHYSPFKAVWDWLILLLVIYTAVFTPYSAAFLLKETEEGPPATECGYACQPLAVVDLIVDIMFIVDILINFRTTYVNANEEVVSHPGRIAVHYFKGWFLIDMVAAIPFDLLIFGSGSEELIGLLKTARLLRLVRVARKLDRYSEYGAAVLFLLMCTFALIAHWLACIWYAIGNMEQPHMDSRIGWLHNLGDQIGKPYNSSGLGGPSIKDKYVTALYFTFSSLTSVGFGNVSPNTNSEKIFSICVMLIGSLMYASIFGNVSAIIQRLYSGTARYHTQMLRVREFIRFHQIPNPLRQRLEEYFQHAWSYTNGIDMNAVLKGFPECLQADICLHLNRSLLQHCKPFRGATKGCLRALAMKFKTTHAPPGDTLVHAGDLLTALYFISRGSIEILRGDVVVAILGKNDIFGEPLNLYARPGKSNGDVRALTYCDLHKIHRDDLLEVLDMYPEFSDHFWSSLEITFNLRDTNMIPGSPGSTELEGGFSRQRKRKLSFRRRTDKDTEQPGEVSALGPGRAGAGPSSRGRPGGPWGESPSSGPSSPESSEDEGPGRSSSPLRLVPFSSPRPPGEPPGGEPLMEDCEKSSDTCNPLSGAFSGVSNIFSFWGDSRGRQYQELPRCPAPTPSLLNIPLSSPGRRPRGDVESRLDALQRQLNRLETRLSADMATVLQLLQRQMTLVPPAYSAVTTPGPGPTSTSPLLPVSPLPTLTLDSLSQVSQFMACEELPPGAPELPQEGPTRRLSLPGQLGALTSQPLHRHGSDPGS

## CN1C(=O)CN=C(c2ccccc2)c2cc(Cl)ccc21 [DIAZEPAM]
Mus musculus [1]
  Activity: Toxic

## [2H]C([2H])([2H])Oc1ccc(-n2nc3c4ccc(OC)cc4[nH]cc-3c2=O)cn1
[2]
  remaining at 1 h, 10 µM: 92.6%
[3]
  remaining at 1 h, 10 µM: 92.4%
[4]
  Drug metabolism: Metabolite_Detected
[5]
  Drug metabolism: Metabolite_Detected
[6]
  Drug metabolism: Metabolite_Detected
[7]
  Drug metabolism: Metabolite_Detected
[8]
  Drug metabolism: Metabolite_Detected
[9]
  Drug metabolism: Metabolite_Detected
Mus musculus [10]
  Activity: Non-Toxic
[11]
  inhibition (INH): Not Active

## [2H]C([2H])([2H])Oc1ccc2c3nn(-c4ccc(OC)nc4)c(=O)c-3c[nH]c2c1
[2]
  remaining at 1 h, 10 µM: 92.3%
[3]
  remaining at 1 h, 10 µM: 91.4%
[6]
  Drug metabolism: Metabolite_Detected
[9]
  Drug metabolism: Metabolite_Detected
[12]
  Drug metabolism: Metabolite_Detected
[13]
  Drug metabolism: Metabolite_Detected
[14]
  Drug metabolism: Metabolite_Detected
[15]
  Drug metabolism: Metabolite_Detected
HEK-293T
  Activity: Non-Toxic
HepG2
  Activity: Non-Toxic
Mus musculus [10]
  Activity: Non-Toxic
[16]
  Cmax: 1250 ng/mL
[17]
  Tmax: 1 h
[18]
  AUC(0-t) at 12 h: 6020 ng·h/mL
[19]
  half-life: 18 h
[20]
  Cmax: 215 ng/g
[21]
  Tmax: 1.67 h
Brain
  AUC: 1502.14 ng·h/g
[22]
  half-life: 9.07 h
[11]
  inhibition (INH): Not Active

## [2H]C([2H])([2H])Oc1ccccc1-n1nc2c3cc(Cl)ccc3[nH]cc-2c1=O
[2]
  remaining at 1 h, 10 µM: 94.8%
Liver
  t1/2: 16.6 h
[3]
  remaining at 1 h, 10 µM: 94.9%
HEK-293T
  Activity: Non-Toxic
HepG2
  Activity: Non-Toxic
[16]
  Cmax: 434 ng/mL
[17]
  Tmax: 0.78 h
[18]
  AUC(0-t) at 12 h: 1800 ng·h/mL
[19]
  half-life: 3.66 h
[20]
  Cmax: 65.6 ng/g
[21]
  Tmax: 0.78 h
Brain
  AUC: 269.03 ng·h/g
[22]
  half-life: 5.54 h
[23]
  Kp: 0.15
Rattus norvegicus [24]
  Activity: 2.66 kg/kg
Rattus norvegicus [25]
  Activity: 6.14 m
Rattus norvegicus [26]
  Activity: 3.5
Rattus norvegicus [27]
  Activity: 20.6%
Rattus norvegicus [28]
  Activity: 69.34%
Rattus norvegicus [29]
  Activity: 9.93 m
Rattus norvegicus [30]
  Activity: 0.22 meter/s
Rattus norvegicus [31]
  Activity: Non-Toxic
[11]
  inhibition (INH): Not Active
Mus musculus [32]
  Activity: Non-Toxic
